Measured values from ChEMBL document CHEMBL1138325, “Design, synthesis, in vitro, and in vivo characterization of phenylpiperazines and pyridinylpiperazines as potent and selective antagonists of the melanocortin-4 receptor” (J Med Chem, 2007).

How the values were obtained:
[1] = Ratio of drug level in brain to plasma in CD1 mouse at 10 mg/kg, ip; type: ADME, organism-based; design: dose 10 mg/kg, route intraperitoneal; settings: read-out: BPR
[2] = Bioavailability in monkey at 10 mg/kg, po; type: ADME, organism-based, Macaca mulatta; settings: rhesus monkey, in vivo
[3] = Ratio of drug level in brain to plasma in Sprague-Dawley rat at 10 mg/kg, po after 4 hrs; type: ADME, organism-based; design: dose 10 mg/kg, route oral; settings: brain and plasma, read-out: BPR
Method in brief: (§1)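 Sprague–Dawley rats, three animals per route; i.v. dose 5 mg/kg and oral 10 mg/kg. Brain concentrations and brain/plasma ratios taken from the oral dosing at 1 and 4 h post-dose.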

[4] = AUC in dog at 10 mg/kg, po; type: ADME, organism-based, Canis lupus familiaris; design: dose 10 mg/kg, route oral; settings: plasma
Melanocortin receptor 4 = Melanocortin receptor 4 (Homo sapiens, UniProt P32245); assay: Displacement of [125I]NDPMSH from human MC4R expressed in HEK293 cells; type: cell-based
Melanocortin receptor 4, sequence (P32245 whole entry): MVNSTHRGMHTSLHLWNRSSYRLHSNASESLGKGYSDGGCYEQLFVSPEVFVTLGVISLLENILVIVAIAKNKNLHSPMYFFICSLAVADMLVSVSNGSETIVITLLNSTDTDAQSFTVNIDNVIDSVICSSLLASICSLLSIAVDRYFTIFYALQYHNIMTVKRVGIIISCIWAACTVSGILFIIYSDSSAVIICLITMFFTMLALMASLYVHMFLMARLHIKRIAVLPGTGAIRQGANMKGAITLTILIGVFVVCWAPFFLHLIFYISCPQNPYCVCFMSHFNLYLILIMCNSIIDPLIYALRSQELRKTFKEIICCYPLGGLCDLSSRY

[5] = AUC in monkey at 5 mg/kg, iv; type: ADME, organism-based, Macaca mulatta; design: dose 5 mg/kg, route intravenous; settings: rhesus monkey, plasma
Mus musculus = assay: Increase in lean body mass in Lewis lung carcinoma bearing C57BL/6J mouse at 3 mg/kg, ip bid after 4 days; type: functional; settings: route intraperitoneal
Method in brief: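 Male C57BL/6J mice inoculated with Lewis lung carcinoma cells. From day 11 after inoculation, mice were dosed i.p. twice daily at 3 or 9 mg/kg for 4 days and compared with vehicle-treated tumor-bearing controls. Food intake and body weight were recorded; lean body mass was measured by DEXA.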

Melanocortin receptor 5 = Melanocortin receptor 5 (Homo sapiens, UniProt P33032); assay: Displacement of [125I]NDPMSH from human MC5R expressed in HEK293 cells; type: cell-based
Melanocortin receptor 5, sequence (P33032 whole entry): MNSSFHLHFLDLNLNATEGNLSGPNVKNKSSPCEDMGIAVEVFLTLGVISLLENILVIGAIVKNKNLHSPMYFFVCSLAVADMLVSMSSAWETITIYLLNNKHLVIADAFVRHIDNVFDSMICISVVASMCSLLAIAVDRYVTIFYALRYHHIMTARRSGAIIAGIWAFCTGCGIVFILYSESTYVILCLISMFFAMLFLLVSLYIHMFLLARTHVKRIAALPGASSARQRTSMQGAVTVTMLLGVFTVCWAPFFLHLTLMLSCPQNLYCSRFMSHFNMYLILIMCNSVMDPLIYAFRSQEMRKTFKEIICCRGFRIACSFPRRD

[6] = Oral bioavailability in Sprague-Dawley rat at 10 mg/kg, po; type: ADME, organism-based; settings: in vivo; method in brief: as §1
[7] = Clearance in Sprague-Dawley rat at 5 mg/kg, iv and 10 mg/kg, po; type: ADME, organism-based; settings: in vivo
[8] = Half life in monkey at 5 mg/kg, iv; type: ADME, organism-based, Macaca mulatta; design: dose 5 mg/kg, route intravenous; settings: rhesus monkey, in vivo
[9] = Ratio of drug level in brain to plasma in CD1 mouse at 5 mg/kg, iv after 1 hr; type: ADME, organism-based; design: dose 5 mg/kg, route intravenous; settings: brain and plasma, read-out: BPR
[10] = Drug level in Sprague-Dawley rat brain at 10 mg/kg, po after 1 hr; type: ADME, organism-based; design: dose 10 mg/kg, route oral; settings: read-out: Drug uptake
[11] = Half life in Sprague-Dawley rat at 5 mg/kg, iv and 10 mg/kg, po; type: ADME, organism-based; settings: in vivo
[12] = Volume of distribution in dog at 5 mg/kg, iv; type: ADME, organism-based, Canis lupus familiaris; design: dose 5 mg/kg, route intravenous; settings: in vivo
[13] = Clearance in dog at 5 mg/kg, iv; type: ADME, organism-based, Canis lupus familiaris; design: dose 5 mg/kg, route intravenous; settings: in vivo
[14] = Tmax in CD1 mouse at 10 mg/kg, po; type: ADME, organism-based; design: dose 10 mg/kg, route oral; settings: in vivo
Method in brief: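 CD-1 mice, three animals per route; single i.v. dose at 5 mg/kg and oral gavage at 10 mg/kg. Plasma PK parameters derived; brain concentrations and brain/plasma ratios taken from the i.v. dosing at 1 and 4 h.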

[15] = Cmax in dog at 10 mg/kg, po; type: ADME, organism-based, Canis lupus familiaris; design: dose 10 mg/kg, route oral; settings: in vivo
[16] = Bioavailability in dog at 10 mg/kg, po; type: ADME, organism-based, Canis lupus familiaris; settings: in vivo
[17] = molecular target: Growth hormone secretagogue receptor type 1 (Homo sapiens, UniProt Q92847); assay: Binding affinity to GHSR
Growth hormone secretagogue receptor type 1, sequence (Q92847 whole entry): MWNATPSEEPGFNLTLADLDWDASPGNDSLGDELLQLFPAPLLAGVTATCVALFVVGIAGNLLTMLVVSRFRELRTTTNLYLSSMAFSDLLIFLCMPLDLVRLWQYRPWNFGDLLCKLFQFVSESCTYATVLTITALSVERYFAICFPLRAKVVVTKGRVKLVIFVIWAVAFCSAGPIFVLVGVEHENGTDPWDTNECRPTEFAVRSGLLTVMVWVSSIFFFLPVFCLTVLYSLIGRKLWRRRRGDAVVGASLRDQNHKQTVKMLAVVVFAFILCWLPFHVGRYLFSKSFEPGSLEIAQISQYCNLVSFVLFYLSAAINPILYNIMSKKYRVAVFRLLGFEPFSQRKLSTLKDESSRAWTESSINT

[18] = Volume of distribution in Sprague-Dawley rat at 5 mg/kg, iv and 10 mg/kg, po; type: ADME, organism-based; settings: in vivo; method in brief: as §1

CC(C)C[C@H](NC(=O)CCN(C)C)c1cc(Cl)ccc1N1CCN(C(=O)[C@H](C)Cc2ccc(Cl)cc2)CC1
Kp [1]: 2 | bioavailability [2]: 13.1% | Kp at 4 h [3]: 0.3 | AUC [4]: 1480 ng·h/mL | Ki (Melanocortin receptor 4): 3.4 nM | AUC [5]: 3700 ng·h/mL | Activity (Mus musculus): 7% | Ki (Melanocortin receptor 5): 600 nM | bioavailability [6]: 18% | clearance [7]: 13 mL/min/kg | half-life [8]: 4.1 h | Kp at 1 h [9]: 2.4 | concentration at 1 h [10]: 3 ng/g | half-life [11]: 2.2 h | Vd [12]: 11.8 L/kg | clearance [13]: 29.4 mL/min/kg | Tmax [14]: 0.5 h | Cmax [15]: 142 ng/mL | bioavailability [16]: 29.4% | Ki [17]: 460 nM | Vd [18]: 2.5 L/kg
